Values joined by “and” are separate entries in the source; they are usually repeats but may differ in a detail not shown here. Equal entries are not always repeated.
Test system: Fibroblast
Assay: Multiplex assay against human fibroblast
Assay type: toxicity, cell-based
Conditions: number of replicates 2
In short: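 Live cells were stained at seeding with Hoechst33342, BioTracker Green Microtubule Cytoskeleton Dye, MitoTracker Red and Annexin V Alexa Fluor 680. Following compound addition, they were imaged on a CQ1 microscope at 37°C and 5% CO2 and gated by CellPathfinder machine learning into Hoechst high-intensity objects or normal cells, with normal cells split into healthy, pyknosed or fragmented nuclei and pyknosed cells into mitotic or apoptotic. Tubulin, mitochondrial-mass and membrane-permeability phenotypes are per cents of healthy-nucleus cells.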

[1] = 12 h, 1 µM, compound concentration 1 uM
[2] = 12 h, 10 µM, compound concentration 10 uM
[3] = 24 h, 1 µM, compound concentration 1 uM
[4] = 24 h, 10 µM, compound concentration 10 uM
[5] = 48 h, 1 µM, compound concentration 1 uM
[6] = 48 h, 10 µM, compound concentration 10 uM

Compound: COc1cc(OC)cc(C(=O)NNC(=O)Nc2cccc3ccccc23)c1
- Population Apoptotic (%) [1]: 32% and 47%
- Population Fragmented Nuclei (%) [1]: 6% and 18%
- Population Healthy Nuclei (%) [1]: 77% and 72%
- Population Hoechst High Intensity Objects (%) [1]: 0%
- Population Membrane Permeable-Phenotype (%) [1]: 3%
- Population Mitochondria Different-Phenotype (%) [1]: 0% and 1%
- Population Mitotic Cells (%) [1]: 67% and 52%
- Population Normal (%) [1]: 100%
- Population Pyknosed Nuclei (%) [1]: 15% and 8%
- Population Tubulin-Different-Phenotype (%) [1]: 10% and 5%
- Total Cell Count [1]: 196 and 216
- Population Apoptotic (%) [2]: 34% and 37%
- Population Fragmented Nuclei (%) [2]: 9% and 7%
- Population Healthy Nuclei (%) [2]: 70% and 85%
- Population Hoechst High Intensity Objects (%) [2]: 0%
- Population Membrane Permeable-Phenotype (%) [2]: 3% and 2%
- Population Mitochondria Different-Phenotype (%) [2]: 1% and 0%
- Population Mitotic Cells (%) [2]: 65% and 62%
- Population Normal (%) [2]: 100%
- Population Pyknosed Nuclei (%) [2]: 20% and 7%
- Population Tubulin-Different-Phenotype (%) [2]: 12% and 6%
- Total Cell Count [2]: 159 and 228
- Population Apoptotic (%) [3]: 41% and 50%
- Population Healthy Nuclei (%) [3]: 87% and 76%
- Population Hoechst High Intensity Objects (%) [3]: 0%
- Population Membrane Permeable-Phenotype (%) [3]: 3% and 1%
- Population Mitochondria Different-Phenotype (%) [3]: 2% and 0%
- Population Mitotic Cells (%) [3]: 58% and 50%
- Population Normal (%) [3]: 100%
- Population Pyknosed Nuclei (%) [3]: 8% and 6%
- Population Tubulin-Different-Phenotype (%) [3]: 11% and 3%
- Total Cell Count [3]: 199 and 203
- Population Apoptotic (%) [4]: 38% and 25%
- Population Fragmented Nuclei (%) [4]: 10%
- Population Healthy Nuclei (%) [4]: 77% and 85%
- Population Hoechst High Intensity Objects (%) [4]: 0%
- Population Membrane Permeable-Phenotype (%) [4]: 3% and 0%
- Population Mitochondria Different-Phenotype (%) [4]: 2% and 0%
- Population Mitotic Cells (%) [4]: 61% and 75%
- Population Normal (%) [4]: 100% and 99%
- Population Pyknosed Nuclei (%) [4]: 11% and 3%
- Total Cell Count [4]: 155 and 236
- Population Apoptotic (%) [5]: 62% and 56%
- Population Fragmented Nuclei (%) [5]: 7% and 15%
- Population Healthy Nuclei (%) [5]: 88% and 78%
- Population Hoechst High Intensity Objects (%) [5]: 0%
- Population Membrane Permeable-Phenotype (%) [5]: 1% and 2%
- Population Mitochondria Different-Phenotype (%) [5]: 0%
- Population Mitotic Cells (%) [5]: 37% and 43%
- Population Normal (%) [5]: 100%
- Population Pyknosed Nuclei (%) [5]: 3% and 6%
- Population Tubulin-Different-Phenotype (%) [5]: 5% and 1%
- Total Cell Count [5]: 213 and 238
- Population Apoptotic (%) [6]: 66% and 70%
- Population Fragmented Nuclei (%) [6]: 12% and 9%
- Population Healthy Nuclei (%) [6]: 82% and 86%
- Population Hoechst High Intensity Objects (%) [6]: 0%
- Population Membrane Permeable-Phenotype (%) [6]: 5% and 0%
- Population Mitochondria Different-Phenotype (%) [6]: 0%
- Population Mitotic Cells (%) [6]: 33% and 30%
- Population Normal (%) [6]: 99%
- Population Pyknosed Nuclei (%) [6]: 5% and 4%
- Population Tubulin-Different-Phenotype (%) [6]: 8% and 1%
- Total Cell Count [6]: 165 and 243

Compound: CS(=O)(=O)c1ccc(C(=O)Nc2cccc(COc3ccc(Br)cc3CN3CCC[C@H](O)C3)c2)c(Cl)c1.O=CO
- Population Healthy Nuclei (%) [1]: 71% and 60%
- Population Hoechst High Intensity Objects (%) [1]: 0%
- Population Mitotic Cells (%) [1]: 55% and 58%
- Population Pyknosed Nuclei (%) [1]: 17% and 22%
- Total Cell Count [1]: 200 and 202
- Population Healthy Nuclei (%) [2]: 52% and 60%
- Population Hoechst High Intensity Objects (%) [2]: 0%
- Population Mitotic Cells (%) [2]: 49% and 62%
- Population Pyknosed Nuclei (%) [2]: 18%
- Total Cell Count [2]: 221 and 338
- Population Healthy Nuclei (%) [3]: 72% and 64%
- Population Hoechst High Intensity Objects (%) [3]: 0%
- Population Mitotic Cells (%) [3]: 38% and 53%
- Population Pyknosed Nuclei (%) [3]: 21%
- Total Cell Count [3]: 214 and 180
- Population Healthy Nuclei (%) [4]: 50% and 65%
- Population Hoechst High Intensity Objects (%) [4]: 0%
- Population Mitotic Cells (%) [4]: 35% and 26%
- Population Pyknosed Nuclei (%) [4]: 21% and 12%
- Total Cell Count [4]: 261 and 390
- Population Healthy Nuclei (%) [5]: 73% and 72%
- Population Hoechst High Intensity Objects (%) [5]: 0%
- Population Mitotic Cells (%) [5]: 20% and 29%
- Population Pyknosed Nuclei (%) [5]: 12%
- Total Cell Count [5]: 198 and 185
- Population Healthy Nuclei (%) [6]: 54% and 63%
- Population Hoechst High Intensity Objects (%) [6]: 0%
- Population Mitotic Cells (%) [6]: 10% and 9%
- Population Pyknosed Nuclei (%) [6]: 7%
- Total Cell Count [6]: 285 and 416

Compound: NCC1CCC(CNc2nc(NCc3ccccc3OC(F)(F)F)ncc2[N+](=O)[O-])CC1 (centres undefined)
- Population Apoptotic (%) [1]: 46% and 42%
- Population Fragmented Nuclei (%) [1]: 9%
- Population Healthy Nuclei (%) [1]: 68% and 62%
- Population Hoechst High Intensity Objects (%) [1]: 0%
- Population Membrane Permeable-Phenotype (%) [1]: 7% and 9%
- Population Mitochondria Different-Phenotype (%) [1]: 1% and 2%
- Population Mitotic Cells (%) [1]: 53% and 57%
- Population Normal (%) [1]: 100% and 99%
- Population Pyknosed Nuclei (%) [1]: 21% and 27%
- Population Tubulin-Different-Phenotype (%) [1]: 60% and 45%
- Total Cell Count [1]: 205 and 224
- Population Apoptotic (%) [2]: 34% and 27%
- Population Fragmented Nuclei (%) [2]: 14% and 23%
- Population Healthy Nuclei (%) [2]: 54% and 60%
- Population Hoechst High Intensity Objects (%) [2]: 0%
- Population Membrane Permeable-Phenotype (%) [2]: 6% and 9%
- Population Mitochondria Different-Phenotype (%) [2]: 28% and 18%
- Population Mitotic Cells (%) [2]: 65% and 72%
- Population Normal (%) [2]: 100%
- Population Pyknosed Nuclei (%) [2]: 31% and 16%
- Population Tubulin-Different-Phenotype (%) [2]: 84% and 87%
- Total Cell Count [2]: 135 and 286
- Population Apoptotic (%) [3]: 64% and 60%
- Population Fragmented Nuclei (%) [3]: 10% and 15%
- Population Healthy Nuclei (%) [3]: 67% and 62%
- Population Hoechst High Intensity Objects (%) [3]: 0% and 1%
- Population Membrane Permeable-Phenotype (%) [3]: 0% and 1%
- Population Mitochondria Different-Phenotype (%) [3]: 8%
- Population Mitotic Cells (%) [3]: 35% and 40%
- Population Normal (%) [3]: 100% and 98%
- Population Pyknosed Nuclei (%) [3]: 22% and 21%
- Population Tubulin-Different-Phenotype (%) [3]: 50% and 37%
- Total Cell Count [3]: 202 and 217
- Population Apoptotic (%) [4]: 81% and 62%
- Population Fragmented Nuclei (%) [4]: 21% and 22%
- Population Healthy Nuclei (%) [4]: 58% and 67%
- Population Hoechst High Intensity Objects (%) [4]: 0%
- Population Membrane Permeable-Phenotype (%) [4]: 5% and 3%
- Population Mitochondria Different-Phenotype (%) [4]: 54% and 59%
- Population Mitotic Cells (%) [4]: 18% and 37%
- Population Normal (%) [4]: 100%
- Population Pyknosed Nuclei (%) [4]: 20% and 9%
- Population Tubulin-Different-Phenotype (%) [4]: 93%
- Total Cell Count [4]: 132 and 274
- Population Apoptotic (%) [5]: 70% and 72%
- Population Fragmented Nuclei (%) [5]: 10% and 13%
- Population Healthy Nuclei (%) [5]: 72% and 65%
- Population Hoechst High Intensity Objects (%) [5]: 0%
- Population Membrane Permeable-Phenotype (%) [5]: 4% and 3%
- Population Mitochondria Different-Phenotype (%) [5]: 2% and 4%
- Population Mitotic Cells (%) [5]: 29% and 27%
- Population Normal (%) [5]: 100%
- Population Pyknosed Nuclei (%) [5]: 16% and 20%
- Population Tubulin-Different-Phenotype (%) [5]: 38% and 35%
- Total Cell Count [5]: 210 and 217
- Population Apoptotic (%) [6]: 90% and 66%
- Population Fragmented Nuclei (%) [6]: 28% and 36%
- Population Healthy Nuclei (%) [6]: 65% and 58%
- Population Hoechst High Intensity Objects (%) [6]: 1% and 0%
- Population Membrane Permeable-Phenotype (%) [6]: 0% and 4%
- Population Mitochondria Different-Phenotype (%) [6]: 34% and 30%
- Population Normal (%) [6]: 98% and 99%
- Population Pyknosed Nuclei (%) [6]: 6% and 4%
- Population Tubulin-Different-Phenotype (%) [6]: 92% and 91%
- Total Cell Count [6]: 160 and 339
